Source: PubChem
Most compounds without a hit are left out; they make up all but 2% or so of the library.
HIF activator: HIF pathway transcriptional activation; activation, % at 7.5 µM (by protocol); U2OS HRE-luciferase reporter, luminescence; normalized: DMSO 0%, desferrioxamine 100%; hit rate 0.32% among 300,000;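 active means mean activation of at least 10% of the iron chelator positive control signal, with at least half of replicates also reaching 10%; inconclusive means mean and replicate majority disagree about reaching 10%; inactive means mean and most replicates under 10%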
NR2E3 ag-1: activates human NR2E3 receptor; Q9Y5X4; CHO-S Gal4-NCOR/VP16-NR2E3 two-hybrid, luciferase; inhibition of corepressor binding, % at 3.98 µM; hit rate 0.35% among 360,000; AID 602229;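 active means inhibition above the mean of all tested compounds plus 3 SD, cut at about 70% in these data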;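 further: 0% = DMSO with NR2E3 transfected cells and 100% = cells lacking NR2E3 construct; higher means lower luciferase signal from less NR2E3 corepressor binding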
Target sequence (Q9Y5X4 whole entry, looked up, the tested form may be a part): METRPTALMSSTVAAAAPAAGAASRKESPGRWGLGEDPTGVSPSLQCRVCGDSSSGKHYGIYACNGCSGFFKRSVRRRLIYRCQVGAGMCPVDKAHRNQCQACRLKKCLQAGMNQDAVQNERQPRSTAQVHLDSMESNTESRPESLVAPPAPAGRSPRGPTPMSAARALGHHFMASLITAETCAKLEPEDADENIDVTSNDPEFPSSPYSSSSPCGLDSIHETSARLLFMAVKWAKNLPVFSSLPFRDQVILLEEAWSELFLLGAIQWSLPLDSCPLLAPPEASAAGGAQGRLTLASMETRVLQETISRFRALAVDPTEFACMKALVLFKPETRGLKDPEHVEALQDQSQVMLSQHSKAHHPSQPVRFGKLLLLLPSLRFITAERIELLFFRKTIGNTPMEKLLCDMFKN
EBV LMP1 NFkB: Epstein-Barr LMP1 NF-kappaB reporter inhibition; AID 504558; LMP1-induced NF-kappaB luciferase reporter cells, luminescence; hit rate 0.69% among 350,000; inhibition, % at 12.5 µM; in the data active means inhibition above about 41%; inconclusive means no clear call, values can overlap the other calls;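 further: 0% = neutral control wells and 100% = reference inhibitor control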
TROY signal inh: blocks TROY-dependent signaling in reporter cells. Q293 LMP1-TROYcd NF-kB luciferase reporter, 4 h. AID 1347056. hit rate 0.98% among 360,000. inhibition, % at 10 µM;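 active means compounds whose plate-normalised and pattern-corrected inhibition of the luciferase reporter signal at the single screening dose is 50% or more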
NR2E3 ag-2: NR2E3 (human) agonism; Q9Y5X4; GST-NR2E3/biotin-RetCOR TR-FRET, 1536-well; inhibition of corepressor binding, % at 4.78 µM; hit rate 0.12% among 320,000; AID 2300;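 active means percent inhibition above the cutoff of mean plus 3 SD of all tested compounds, set per screening campaign, cut at about 20% in these data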;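 further: 0% = DMSO wells and 100% = biotin wells as full block of FRET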
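Assay system: NR2E3–RetCOR corepressor complex. Quantity: 1.35 nM GST-NR2E3. Buffer or medium: pH 7.5 Tris-based buffer. Reagent: biotinylated RetCOR corepressor at 7 nM final. Schedule: 5 h at 4 °C. Detection: TR-FRET, emission read at 617 and 671 nm. Replicates: one well per compound, singlicate testing.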
Numbers without * were called inactive.

What do the screens show for `Cc1sc2ncnc(N3CCC(C(=O)NNC(=O)COc4ccc(Br)cc4)CC3)c2c1C`?
HIF activator: 1; NR2E3 ag-1: -30; EBV LMP1 NFkB: 5; TROY signal inh: 74*; NR2E3 ag-2: -1

What do the screens show for `CCC(=O)NC(=S)Nc1ccc(NC(=O)c2cccc([N+](=O)[O-])c2C)cc1`?
HIF activator: 15*; NR2E3 ag-1: -14; EBV LMP1 NFkB: 7; TROY signal inh: 11; NR2E3 ag-2: -4

Results for COc1ccccc1-c1cc(C(F)(F)F)nc(S(=O)(=O)CCCC(=O)Nc2cccnc2Cl)n1 ?
NR2E3 ag-1: 3; EBV LMP1 NFkB: -24; TROY signal inh: 62*

How did O=C(NC1CCCCC1)c1sc(=S)n2c1[nH]c(=O)c1ccccc12 do in these assays?
HIF activator: 1; NR2E3 ag-1: 2; EBV LMP1 NFkB: -13; TROY signal inh: 60*; NR2E3 ag-2: 1

How did O=c1[nH]nc(-c2ccc[nH]2)[nH]1 do in these assays?
NR2E3 ag-1: -9; EBV LMP1 NFkB: 3; TROY signal inh: -14

How did O=C(N/N=C(\c1ccccc1)c1ccccn1)c1ccccc1Cl do in these assays?
HIF activator: 47*; NR2E3 ag-1: 10; EBV LMP1 NFkB: 24; TROY signal inh: -26; NR2E3 ag-2: 1

How did CC(C)NC(=O)C(C)N1CCN(S(=O)(=O)c2ccc3ccccc3c2)CC1 (configuration not stated) do in these assays?
HIF activator: -1; NR2E3 ag-1: -4; EBV LMP1 NFkB: 0; TROY signal inh: 4; NR2E3 ag-2: -1

Results for O=C(Nc1ccccc1)N1CC=C(c2ccccc2)CC1 ?
HIF activator: 2; NR2E3 ag-2: 3

Results for OC[C@@H](O)[C@@H](O)[C@H](O)[C@@H](O)CO ?
HIF activator: 0; NR2E3 ag-1: 1; EBV LMP1 NFkB: -1; TROY signal inh: 14; NR2E3 ag-2: -2

How did Clc1ccc(Cn2ncc3c(N4CCN(c5ccccc5)CC4)ncnc32)cc1 do in these assays?
NR2E3 ag-1: -16; TROY signal inh: 81*

How did CCOC(=O)N1CCN(C(=O)CSCC(=O)Nc2nc(-c3ccc(-c4ccccc4)cc3)cs2)CC1 do in these assays?
HIF activator: 4; NR2E3 ag-1: 38; EBV LMP1 NFkB: 31; TROY signal inh: 57*; NR2E3 ag-2: 3

How did CCOC(=O)c1ccc(NC(=O)Cn2ncc(Cl)c(Cl)c2=O)cc1 do in these assays?
HIF activator: -1; NR2E3 ag-1: 43; EBV LMP1 NFkB: -28; TROY signal inh: 75*; NR2E3 ag-2: -1

What do the screens show for `COc1ccc(O)c(/C=N/NC(=O)c2cccc(N3CCCC3=O)c2)c1`?
HIF activator: 7; NR2E3 ag-1: -14; EBV LMP1 NFkB: 1; TROY signal inh: -15; NR2E3 ag-2: 0

How did COc1ccc(CNC(=O)c2cc(S(=O)(=O)N3CCOCC3)cn2C)cc1 do in these assays?
HIF activator: 0; NR2E3 ag-1: -17; EBV LMP1 NFkB: 0; TROY signal inh: 1; NR2E3 ag-2: 6

What do the screens show for `N#C/C(=N\Nc1ccccc1)C(N)=S`?
HIF activator: 0; NR2E3 ag-1: 10; EBV LMP1 NFkB: 22; TROY signal inh: 31; NR2E3 ag-2: -9

What do the screens show for `CCOC(=O)c1c(S(=O)(=O)NCc2ccc(C)o2)c(C)n(C)c1C`?
HIF activator: 70*; NR2E3 ag-1: 10; EBV LMP1 NFkB: 2; TROY signal inh: -12; NR2E3 ag-2: 7

How did Cc1cc2nc(-c3ccc(SCc4ccc(C(=O)O)cc4)nc3)[nH]c2cc1C do in these assays?
HIF activator: 3; NR2E3 ag-1: -65; EBV LMP1 NFkB: -45; TROY signal inh: 52*; NR2E3 ag-2: 5

How did Cc1ccc(/C=C2\SC(=S)N(CCCC(=O)NC3CCCC3)C2=O)cc1 do in these assays?
HIF activator: -4; NR2E3 ag-1: 22; EBV LMP1 NFkB: 55*; TROY signal inh: -13; NR2E3 ag-2: 1

What do the screens show for `COc1ccc(OC)c(NC(=O)c2nc(S(=O)(=O)Cc3ccccc3)ncc2Cl)c1`?
HIF activator: -6; NR2E3 ag-1: 8; EBV LMP1 NFkB: -1; TROY signal inh: 83*; NR2E3 ag-2: 2

What do the screens show for `COc1ccccc1C(=O)N/C(=C\c1cn(C)c2ccccc12)C(=O)NCCCN1CCOCC1`?
HIF activator: -1; NR2E3 ag-1: -2; EBV LMP1 NFkB: 0; TROY signal inh: 7; NR2E3 ag-2: -1

Results for Cc1cc(C)[n+](Cc2ccccc2)cc1C(N)=O ?
HIF activator: 21*; NR2E3 ag-1: 13; EBV LMP1 NFkB: 3; TROY signal inh: 8; NR2E3 ag-2: 2

How did COc1ccc(CN(C)C(=O)c2cccc(NS(=O)(=O)c3ccccc3)c2)cc1F do in these assays?
HIF activator: 1; NR2E3 ag-1: 16; EBV LMP1 NFkB: 11; TROY signal inh: 0; NR2E3 ag-2: 0

Results for NC(=S)n1[nH]c(-c2ccc([N+](=O)[O-])cc2)c(N=Nc2ccc(Cl)cc2)c1=O ?
NR2E3 ag-1: -13; EBV LMP1 NFkB: 32; TROY signal inh: 53*

What do the screens show for `O=C(CSc1nnc(-c2ccc(F)cc2)n1CC1CCCO1)NCc1ccco1` (configuration not stated)?
HIF activator: 0; NR2E3 ag-1: -26; EBV LMP1 NFkB: -7; TROY signal inh: -8; NR2E3 ag-2: 2

What do the screens show for `Cc1cc(S(=O)(=O)c2ccc(Cl)cc2)nc(S(=O)(=O)c2ccc(Cl)cc2)c1C#N`?
NR2E3 ag-1: 35; EBV LMP1 NFkB: 52*; TROY signal inh: 57*

What do the screens show for `O=S(=O)(Nc1ccccc1)c1cccc2nonc12`?
HIF activator: 0; NR2E3 ag-1: -15; EBV LMP1 NFkB: -4; TROY signal inh: -7; NR2E3 ag-2: 0

Results for CC(C)(C)c1cc(NC(=O)C2CCCO2)no1 (configuration not stated) ?
HIF activator: 1; NR2E3 ag-1: -108; EBV LMP1 NFkB: -12; TROY signal inh: 61*; NR2E3 ag-2: -2

What do the screens show for `CN1OC[C@@H]2CN(C(=O)C(C)(C)C)[C@H](c3cccc(N4CCOCC4)c3)C[C@@H]21`?
NR2E3 ag-1: -28; EBV LMP1 NFkB: 0; TROY signal inh: -34

How did CCOc1cccc(/C=C(/C#N)c2nc3ccccc3[nH]2)c1OCC(=O)O do in these assays?
HIF activator: 1; NR2E3 ag-1: -84; EBV LMP1 NFkB: 1; TROY signal inh: 58*; NR2E3 ag-2: -2

How did NNC(=O)c1cccc(COc2ccccc2Br)c1 do in these assays?
HIF activator: 3; NR2E3 ag-1: -203; EBV LMP1 NFkB: 4; TROY signal inh: -58; NR2E3 ag-2: 3
